The results in this text go back to ChEMBL document CHEMBL3860031, “Design, synthesis and antitrypanosomal activity of some nitrofurazone 1,2,4-triazolic bioisosteric analogues” (Eur J Med Chem, 2016).

One data set relates to Trypanosoma cruzi. The experiment in a line: Antitrypanosomal activity against amastigote stage of Trypanosoma cruzi Y infected in human U2OS cells after 96 hrs by Draq5 staining-based high content screening assay. It is filed as functional, cell-based. Summed up: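 U2OS cells (700/well, high glucose DMEM + 10% heat-inactivated FBS) seeded and incubated 24 h at 37 °C/5% CO2. Infected next day with 2800 Y strain trypomastigotes from LLC-MK2 cultures in low glucose DMEM + 2% FBS. Compounds added on day 3 as 15-point 2-fold dilutions, 1% DMSO final, top 200 µM. After 96 h, fixed in 4% paraformaldehyde, 5 µM Draq5 stain, imaged. Infection ratio normalized to infected/uninfected DMSO controls. EC50 from sigmoidal variable-slope fit. Duplicate wells, three independent experiments.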

Data set [1] in a line: Selectivity index, ratio of CC50 for human U2OS cells infected with amastigote stage of Trypanosoma cruzi Y to EC50 for amastigote stage of Trypanosoma cruzi Y. The format is toxicity, cell-based. To be noted: U2OS cells infected with Trypanosoma cruzi Y amastigotes, read-out: Ratio CC50/EC50. Summed up:
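S.I. = CC50/EC50 from the infected U2OS high-content assay. When CC50 could not be calculated, S.I. = highest tested concentration/EC50.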

The nature of data set [2]: Cytotoxicity against non-infected human U2OS cells assessed as decrease in number of cells after 96 hrs by Draq5 staining-based high content screening assay. It is filed as toxicity, cell-based. Summed up: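 Separate plate with non-infected U2OS cells (700/well, DMEM + 10% FBS) and compounds in 15-point 2-fold dilutions, top 200 µM, 1% DMSO final. After 96 h, fixed with 4% paraformaldehyde, stained with 5 µM Draq5, cells counted by imaging. CC50 from sigmoidal variable-slope curve fitting.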

A short description of data set [3]: Cytotoxicity against human U2OS cells infected with amastigote stage of Trypanosoma cruzi Y assessed as decrease in number of cells after 96 hrs by Draq5 staining-based high content screening assay. To be noted: U2OS cells infected with Trypanosoma cruzi Y amastigotes. It is filed as toxicity, cell-based. Summed up:
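Run on the same infected U2OS plates as the antiparasitic read (700 cells/well, 2800 Y strain trypomastigotes, compounds from day 3, 15-point 2-fold dilutions, top 200 µM, 1% DMSO final). Cells fixed after 96 h with 4% paraformaldehyde and stained with 5 µM Draq5. Total cell count compared with DMSO-treated infected controls. CC50 = concentration giving 50% cell number, from sigmoidal variable-slope fit. Three independent experiments.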

In the data set with Trypanosoma cruzi, `O=C(Cn1cncn1)c1ccc(F)cc1F` registered an EC50 of 144 µM and an Emax of 68.7%. Also, the selectivity ratio in data set [1] is greater than 1.4. For the same molecule, the Activity entry in data set [2] is reported as “Non-Toxic”.

In the data set with Trypanosoma cruzi, `O=C(Cn1cnc([N+](=O)[O-])n1)c1ccc(F)cc1F` registered an EC50 of 5.53 µM and an Emax of 87%. Besides, the selectivity ratio in data set [1] was greater than 36. In addition, in data set [2], the Activity result is given as “Non-Toxic”.

In the data set on Trypanosoma cruzi, `NC(=O)NN=C(Cn1cnc([N+](=O)[O-])n1)c1ccc(F)cc1F` yielded an EC50 of 101 µM and an Emax of 95.2%. Further, in data set [1], the selectivity ratio is greater than 2. In addition, in data set [2], the Activity result is “Non-Toxic”.

Regarding `NC(=O)NN=C(Cn1cncn1)c1ccc(F)cc1F`, in the data set on Trypanosoma cruzi, the EC50 came out at 63.1 µM and the Emax came to 96.6%. In data set [1], the selectivity ratio was greater than 3.1. In data set [2], the Activity result is on record as “Non-Toxic”.

Consider `NC(=S)NN=C(Cn1cnc([N+](=O)[O-])n1)c1ccc(F)cc1F`, for which, in the data set on Trypanosoma cruzi, the EC50 stood at 21.6 µM and the Emax worked out at 92.8%. Moreover, the selectivity ratio in data set [1] was greater than 9.27. In data set [2], the Activity entry was “Non-Toxic”.

In the data set on Trypanosoma cruzi, `NC(=S)NN=C(Cn1cncn1)c1ccc(F)cc1F` yielded an EC50 of 15.4 µM and an Emax of 95.2%. In data set [1], the selectivity ratio is greater than 13. Also, the Activity result in data set [2] is reported as “Non-Toxic”.

In the case of `O=C(Cn1ccnc1[N+](=O)[O-])NCc1ccccc1` [BENZNIDAZOLE], in the data set on Trypanosoma cruzi, it took 3.96 µM to reach a half-maximal effect (EC50) and the Emax turned out to be 104%. Also, the selectivity ratio in data set [1] is greater than 101.

With `CC1CS(=O)(=O)CCN1/N=C/c1ccc([N+](=O)[O-])o1` (stereo unspecified) [NIFURTIMOX], the CC50 at 96 h in data set [3] was determined as 26.8 µM. In the data set on Trypanosoma cruzi, this molecule came in with an EC50 of 0.34 µM and an Emax of 102%. Also, in data set [1], the selectivity ratio was 78.9.
